Laboratory results from ChEMBL document CHEMBL1149661, “Synthesis, biological evaluation, and molecular modeling of 3,5-substituted-N1-phenyl-N4,N4-di-n-butylsulfanilamides as antikinetoplastid antimicrotubule agents” (Bioorg Med Chem, 2007).

What was measured:
Tubulin (Sus scrofa) = Tubulin (Sus scrofa) (UniProt P02554+P02550); assay: Inhibition of porcine tubulin assembly at 100 uM; type: protein assay
Summary of the method: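 Porcine brain tubulin at a final 2 mg/mL, assembled with compound at a single 100 μM. Inhibition taken from the absorbance change at 351 nm after 20 min at 30 °C, relative to controls without compound.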

[1] = Toxicity against monkey Vero cells; type: cell-based; conditions: Chlorocebus sabaeus (monkey)
[2] = system: Trypanosoma brucei brucei; assay: Growth inhibition against Trypanosoma brucei brucei; type: functional, organism-based
Leishmania donovani = assay: Growth inhibition against Leishmania donovani; type: functional, organism-based
[3] = Inhibition of Leishmania tarentolae tubulin assembly
Summary of the method: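 Purified Leishmania tarentolae tubulin, 1.5 mg/mL, polymerized with or without compound. Assembly read as the absorbance change at 351 nm after 20 min at 30 °C, compared with untreated controls. Assembly kinetics were also followed over time. IC50 is the mean ± SD of at least three independent experiments.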

Tubulin = Tubulin (Sus scrofa, UniProt P02554+P02550); assay: Inhibition of porcine tubulin assembly; type: protein assay
Summary of the method: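 Purified porcine brain tubulin at a final 2 mg/mL (raised from 1.5 mg/mL to make control assembly more reproducible). Polymerization read as the absorbance change at 351 nm after 20 min at 30 °C relative to controls. IC50 is the mean ± SD of at least three independent experiments.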

Sequence of Tubulin (Sus scrofa) (P02550 whole entry, looked up): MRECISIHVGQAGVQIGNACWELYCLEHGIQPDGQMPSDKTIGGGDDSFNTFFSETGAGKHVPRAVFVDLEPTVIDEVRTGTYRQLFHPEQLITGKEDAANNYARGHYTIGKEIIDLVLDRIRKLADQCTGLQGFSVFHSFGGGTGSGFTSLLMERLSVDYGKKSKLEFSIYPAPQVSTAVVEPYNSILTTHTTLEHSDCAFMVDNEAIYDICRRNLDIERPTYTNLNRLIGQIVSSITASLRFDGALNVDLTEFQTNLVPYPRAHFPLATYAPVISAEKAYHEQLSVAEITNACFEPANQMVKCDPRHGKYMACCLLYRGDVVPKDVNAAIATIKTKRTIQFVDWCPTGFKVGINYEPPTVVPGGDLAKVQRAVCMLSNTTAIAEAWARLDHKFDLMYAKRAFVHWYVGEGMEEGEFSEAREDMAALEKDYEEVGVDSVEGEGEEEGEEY
Sequence of Tubulin (Sus scrofa) (P02554 whole entry, looked up): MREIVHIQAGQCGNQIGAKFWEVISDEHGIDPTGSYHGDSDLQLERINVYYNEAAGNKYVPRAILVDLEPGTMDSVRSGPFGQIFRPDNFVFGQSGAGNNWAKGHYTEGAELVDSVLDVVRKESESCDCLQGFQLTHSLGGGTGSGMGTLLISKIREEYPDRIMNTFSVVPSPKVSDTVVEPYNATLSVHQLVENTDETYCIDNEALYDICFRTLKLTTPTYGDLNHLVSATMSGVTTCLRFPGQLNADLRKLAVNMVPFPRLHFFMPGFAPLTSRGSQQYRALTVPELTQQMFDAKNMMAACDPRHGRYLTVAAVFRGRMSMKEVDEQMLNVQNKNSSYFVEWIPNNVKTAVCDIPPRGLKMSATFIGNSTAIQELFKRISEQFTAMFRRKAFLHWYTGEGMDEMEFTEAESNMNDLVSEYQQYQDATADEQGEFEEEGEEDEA

Row | Structure (SMILES) | inhibition (Tubulin (Sus scrofa)) [%] | IC50 [1] [µM] | IC50 [2] [µM] | IC50 (Leishmania donovani) [µM] | IC50 [3] [µM] | IC50 (Tubulin) [µM]
1 | CCCCN(CCCC)c1c(N)cc(S(=O)(=O)Nc2ccccc2)cc1N | 50 | 27 | 4 | 12 | > 100 | > 50
2 | Cc1ccc(C(=O)Nc2ccc(S(=O)(=O)O)c3cc(S(=O)(=O)O)cc(S(=O)(=O)O)c23)cc1NC(=O)c1cccc(NC(=O)Nc2cccc(C(=O)Nc3cc(C(=O)Nc4ccc(S(=O)(=O)O)c5cc(S(=O)(=O)O)cc(S(=O)(=O)O)c45)ccc3C)c2)c1 [SURAMIN] |  |  | 0.077 |  |  | 
3 | CCCCN(CCCC)c1c(C(=O)O)cc(S(=O)(=O)Nc2ccccc2)cc1C(=O)O |  |  | > 50 | > 50 | > 100 | 
4 | COc1cc([C@@H]2c3cc4c(cc3[C@H](O)[C@H]3COC(=O)[C@H]23)OCO4)cc(OC)c1OC [PODOFILOX] |  | 0.016 |  |  |  | 
5 | CCCCN(CCCC)c1c(Cl)cc(S(=O)(=O)Nc2ccccc2)cc1Cl |  | 19 | 1.6 | 11 | 9.1 | > 50
6 | CCCCN(CCCC)c1c(C(N)=O)cc(S(=O)(=O)Nc2ccccc2)cc1C(N)=O |  |  | > 50 | > 50 | > 100 | 
7 | CCCCN(CCCC)c1c(C(=O)OC)cc(S(=O)(=O)Nc2ccccc2)cc1C(=O)OC |  |  | > 50 | > 50 | > 100 | 
8 | CCCCN(CCCC)c1c(C#N)cc(S(=O)(=O)Nc2ccccc2)cc1C#N |  | 16 | 0.26 | 4.4 | 6.6 | > 50
9 | CCCCN(CCCC)c1c([N+](=O)[O-])cc(S(=O)(=O)Nc2ccccc2)cc1[N+](=O)[O-] |  | 9.7 | 0.18 | 2.3 | 7.4 | > 40
10 | N=C(N)c1ccc(OCCCCCOc2ccc(C(=N)N)cc2)cc1 [PENTAMIDINE] |  |  |  | 2.3 |  | 
11 | CCCCN(CCCC)c1c(C(C)=O)cc(S(=O)(=O)Nc2ccccc2)cc1C(C)=O |  | 26 | 1.6 | 30 | > 100 | > 100
